“Also recorded” adds a separate entry of the source.
Assays:
[1] = molecular target: T1, human P4H (Homo sapiens, UniProt P13674); experiment: HPLC-based assay of P4H enzymatic activity; assay type: biochemical; settings: for Product formation as substrate for P4H: HPLC (for Mtp also mass spectrometry), data not shown; for Substrate or Inhibitor: PEG-Gly–Tyr–Yaa–GlyOEt, 50 mM Tris–HCl pH 7.8, P4H 90 nM, α-ketoglutarate 500 μM; for Substrate or Inhibitor / kcat / Km / kcat/KM / kcat/KM relative to that of the Pro-containing peptide: HPLC-based assay; for Substrate or Inhibitor / kcat / Km / kcat/KM: 5 min, 30 °C; for kcat / Km / kcat/KM: pH 7.8, P4H 90 nM, substrate 0.05–3 mM, mean ± SE of three replicates; for kcat / Km: Michaelis–Menten fit
How it was run: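 Human P4H from a previously reported preparation at 90 nM, in 50 mM Tris–HCl pH 7.8 with BSA 1 mg/mL, catalase 100 μg/mL, DTT 100 μM, ascorbate 2 mM, FeSO4 50 μM and α-ketoglutarate 500 μM. Started with tetrapeptide (0.05–3 mM; ethanol stock), run 5 min at 30 °C, then boiled 60 s. Triplicates. C18 HPLC; substrate:product ratio from A214; Michaelis–Menten fit.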

[2] = molecular target: T1, human P4H; experiment: [14C]CO2-release assay from [1-14C]α-ketoglutarate; assay type: biochemical; settings: substrate at 10% of KM; duplicate
How it was run: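 Release of [14C]CO2 from [1-14C]α-ketoglutarate. Component levels as in the HPLC assay, except P4H at 395 nM. Each peptide tested at 10% of its KM from the HPLC assay. Run in duplicate; the decarboxylation rate without peptide was subtracted. Rate (μM/min) expressed as % of the Pro-containing peptide.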

[3] = test system: P4H; settings: binds to the enzyme, not hydroxylated; ref [33]; cited from earlier work

T1 sequence (P13674 18-534): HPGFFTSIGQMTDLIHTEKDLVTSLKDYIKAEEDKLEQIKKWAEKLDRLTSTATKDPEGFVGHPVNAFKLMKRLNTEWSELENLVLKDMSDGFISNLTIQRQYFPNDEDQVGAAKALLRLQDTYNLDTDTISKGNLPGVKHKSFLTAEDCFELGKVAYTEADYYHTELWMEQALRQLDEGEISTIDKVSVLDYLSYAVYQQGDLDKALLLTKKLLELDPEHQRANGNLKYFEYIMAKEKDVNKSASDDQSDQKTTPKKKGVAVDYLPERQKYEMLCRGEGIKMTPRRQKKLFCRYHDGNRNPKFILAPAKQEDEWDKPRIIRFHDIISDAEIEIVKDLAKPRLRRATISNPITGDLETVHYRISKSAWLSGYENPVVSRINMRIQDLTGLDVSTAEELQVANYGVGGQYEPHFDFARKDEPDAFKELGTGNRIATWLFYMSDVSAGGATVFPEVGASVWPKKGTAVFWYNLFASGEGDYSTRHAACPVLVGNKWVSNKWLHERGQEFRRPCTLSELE
T1 sequence (P07237 18-508 partner): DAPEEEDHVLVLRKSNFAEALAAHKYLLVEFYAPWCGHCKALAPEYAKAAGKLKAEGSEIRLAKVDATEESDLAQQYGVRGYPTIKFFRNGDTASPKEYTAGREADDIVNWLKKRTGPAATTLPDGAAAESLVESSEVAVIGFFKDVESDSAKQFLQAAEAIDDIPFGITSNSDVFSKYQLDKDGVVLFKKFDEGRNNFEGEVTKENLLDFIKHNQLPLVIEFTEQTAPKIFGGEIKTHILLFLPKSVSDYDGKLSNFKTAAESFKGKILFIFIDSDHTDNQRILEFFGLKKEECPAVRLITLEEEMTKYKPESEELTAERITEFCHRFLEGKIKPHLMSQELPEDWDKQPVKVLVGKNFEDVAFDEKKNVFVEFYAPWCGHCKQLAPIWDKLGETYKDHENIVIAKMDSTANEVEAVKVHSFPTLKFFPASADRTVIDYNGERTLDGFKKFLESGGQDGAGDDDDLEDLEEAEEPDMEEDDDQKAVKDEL

| Substance | Product formation as substrate for P4H [1] | Substrate or Inhibitor [1] | kcat [1] [s⁻¹] | Km ([1]; SEM) [µM] | kcat ([1]; SEM) [s⁻¹] | kcat/KM [1] | kcat/KM relative to that for dansyl-Gly–Phe–Pro–GlyOEt ([1]; comparator value from ref [18]) [fold] | % of Pro (rate of CO2 release) [2] [%] | kcat/KM relative to that of the Pro-containing peptide [1] [%] | Inhibition of P4H enzymatic activity [3] |
| --- | --- | --- | --- | --- | --- | --- | --- | --- | --- | --- |
| Cbz-Gly–Tyr–Mtp–GlyOEt | No product was detected | Neither | – | – | – | – | – | – | – | – |
| PEG-Gly–Tyr–Kep–GlyOEt | not found to be a substrate | neither substrates nor inhibitors; also recorded: Neither | – | – | – | – | – | – | – | – |
| PEG-Gly–Tyr–Pro–GlyOEt | – | Substrate | 6 | 580 ± 30 | 6 ± 0.12 | 10 ± 0.6 10^3 M^−1s^−1 | 3 | 100 | – | – |
| PEG-Gly–Tyr–Thp–GlyOEt | – | Substrate | – | 6400 ± 1400 | 7.83 ± 0.983 | 1.2 ± 0.3 10^3 M^−1s^−1 | – | 6 | 12 | – |
| PEG-Gly–Tyr–flp–GlyOEt | No product formation was detected | Substrate | 4.17 | 1600 ± 300 | 4.17 ± 0.35 | 2.7 ± 0.5 10^3 M^−1s^−1 | – | 26 | 27 | – |
| polyproline | – | – | – | – | – | – | – | – | – | competitive inhibitor |
